Rows were chosen to be rich in hits. Some 4% of all compounds tested hit in one or more screens of this group.
hERG rescue: hERG (human) protection from proarrhythmic block | hit rate 0.51% among 310,000 | Q12809 | CHO-hERG, FluxOR thallium flux, dofetilide IC70 present | activation (rescue from dofetilide block), less the hit threshold, % at 10 µM;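 active = activation above the mean of controls blocked by dofetilide plus 5 SD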;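 also: thallium influx through hERG after potassium depolarization seen as dye fluorescence rise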
KCNQ1 block: human KCNQ1 channel inhibition; CHO-K1 KCNQ1, FluxOR thallium flux fluorescence; hits give high values; hit rate 1.3% among 310,000; P51787; B-score at 10 µM;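 active = compounds whose thallium flux B-score, printed positive for inhibition, exceeds three library SD while starting fluorescence stays within three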;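 also: channel opened by potassium depolarization with thallium stimulus after 20 min compound exposure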
KCNK3 block: human KCNK3 channel inhibition, primary screen; hit rate 0.84% among 340,000; AID 602410; CHO-KCNK3 thallium flux, FluxOR fluorescence; hits give low values; B-score at 10 µM; O14649;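 active = B-score under library mean minus 4 SD, starting fluorescence ratio at most library mean plus 5 SD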;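 also: more negative B-score means stronger inhibition of thallium flux through KCNK3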
KCNK9 block: human KCNK9 channel inhibition. HEK293 KCNK9, FluxOR thallium flux fluorescence; hits give low values. hit rate 1.2% among 310,000. B-score at 10 µM. Q9NPC2;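 active = ratio B-score over 3 SD below the library mean, with starting fluorescence within 5 SD of its mean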;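 also: negative B-score means less thallium flux so channel inhibition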
Target sequence (Q9NPC2 whole entry, looked up): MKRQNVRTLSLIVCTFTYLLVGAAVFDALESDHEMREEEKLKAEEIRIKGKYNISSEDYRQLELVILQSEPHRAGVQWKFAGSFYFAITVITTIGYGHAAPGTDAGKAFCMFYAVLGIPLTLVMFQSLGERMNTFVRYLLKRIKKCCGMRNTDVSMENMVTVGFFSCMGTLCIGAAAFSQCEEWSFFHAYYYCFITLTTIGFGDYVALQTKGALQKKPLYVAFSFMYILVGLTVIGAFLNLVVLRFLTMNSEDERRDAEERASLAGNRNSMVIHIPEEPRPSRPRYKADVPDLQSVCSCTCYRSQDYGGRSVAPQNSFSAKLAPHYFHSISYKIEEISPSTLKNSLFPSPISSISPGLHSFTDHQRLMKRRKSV
PHOSPHO1 inh: blocks human PHOSPHO1 phosphatase activity; Q8TCT1; recombinant PHOSPHO1, absorbance phosphatase assay; inhibition, % at 13.3 µM; hit rate 1.1% among 290,000; AID 1565; in the data active = inhibition above about 60%
KCNQ1 act: potentiators or activators of human KCNQ1 potassium channel; hit rate 0.35% among 310,000; B-score at 10 µM; CHO-K1 KCNQ1, thallium flux FluxOR fluorescence; hits give high values; P51787; AID 2648;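 active = fluorescence ratio B-score, a plate-corrected score, at least three library SD, with initial intensity B-score within 5 SD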
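Doses: Single concentration per compound, DMSO matched to controls | Test system: KCNQ1-transfected CHO-K1 cells | Timing: 90 min dye loading and 20 min compound exposure, both at room temperature | Measured by: Kinetic FluxOR thallium fluorescence, 10-s 1-Hz baseline, 110-s post-stimulus read | Medium: Assay buffer with matched DMSO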
KCNK3 inh conf: confirmation of human KCNK3 two-pore domain potassium channel inhibitors; shares compounds with KCNK3 block; ratio percent of control, % at 10 µM; hit rate 99% among 2,400; CHO-KCNK3 thallium flux, FluxOR fluorescence; 0% buffer, 100% carvedilol maximal block;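 active = ratio percent of control, averaged over triplicates, above buffer control mean plus 5 SD, cut at about 64% in these data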;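 also: ratio is the fluorescence rise from min to max over baseline after thallium stimulus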
KCNK3 uninduced: counter-screen for KCNK3 inhibitors: effect in non-induced cells | non-induced KCNK3 parental cells, FluxOR thallium flux; hits give low values | thallium flux ratio (lower = more inhibition) at 10 µM | hit rate 40% among 2,400 | shares compounds with KCNK3 block;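 active = thallium flux ratio, averaged over three wells, more than 5 SD below the buffer control mean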;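 also: host cells are CHO cells without KCNK3 induction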
Each line names hits and unclear results; the compound was inactive in the other large screens (follow-up assays come after a bar, where shown).

COc1ccccc1C(c1nnnn1CCc1ccccc1)N1CCCCCC1 (configuration not stated)	KCNK3 block -8.8 | KCNK3 inh conf 96 | KCNK3 uninduced inactive
COc1ccc(C(=O)OCC(=O)c2ccc(Br)s2)c(OC)c1	none (no result: PHOSPHO1 inh)
CCOC(=O)c1sc2nc(C)nc(NC3CCC(O)CC3)c2c1C (configuration not stated)	none
COCCN(CCOC)S(=O)(=O)c1ccc(C(=O)Nc2ccc(S(=O)(=O)Nc3nccc(C)n3)cc2)cc1	KCNK3 block -8.9 | KCNK3 inh conf 70 | KCNK3 uninduced inactive
COC(=O)CSc1nnc(CNC(=O)c2ccco2)n1-c1ccc(F)cc1	none
O=C(NC1CCSc2ccccc21)c1cccc(OC(F)F)c1 (configuration not stated)	none
CC1(C)CC(n2c(=S)[nH]c3ccccc3c2=O)CCO1 (configuration not stated)	none
COc1ccccc1/C=C1\SC(=S)N(N2C(=O)CCCC2=O)C1=O	KCNK3 block -9.35 | KCNK3 inh conf 105.3 | KCNK3 uninduced inactive
O=[N+]([O-])c1ccccc1/C=N\N1CCN(Cc2ccccc2Cl)CC1	KCNK3 block -8.9 | KCNK3 inh conf 99 | KCNK3 uninduced inactive
COc1ccc(OC)c(-c2csc(NC(=O)Cc3cccs3)n2)c1	KCNK3 block -8.8 | KCNK3 inh conf 85 | KCNK3 uninduced inactive
O=C(CSc1nnc(SCc2cccc3ccccc23)s1)N/N=C/c1c[nH]c2ccccc12	none
CCCCN(C)Cc1cc(=O)oc2ccc3ccccc3c12	KCNK3 block -9.3 | KCNK3 inh conf 120 | KCNK3 uninduced 0.15
CCc1cccc(NC2c3ccccc3C(=O)N2c2cccnc2)c1 (configuration not stated)	KCNK3 block -11 | KCNK3 inh conf 100 | KCNK3 uninduced inactive
O=C(/C=C/c1ccc(S(=O)(=O)N2CCOCC2)cc1)NC(=S)NCCCn1ccnc1	none
COc1ccc(-n2c(Cc3ccccc3)nnc2SCC(=O)N2CCCc3ccccc32)cc1	KCNK3 block -12 | KCNK3 inh conf 87 | KCNK3 uninduced inactive
Cc1ccc(Cn2nnc3c(=O)n(CC(=O)NCC4CCCO4)cnc32)cc1 (configuration not stated)	none
Cc1ccc([N+](=O)[O-])c(OCCN2CCCCCC2)c1	none
Cc1cc(NCc2ccccn2)nc2ccccc12	none
CCn1nnnc1SCC(=O)N1c2ccccc2NC(=O)CC1C (configuration not stated)	none (no result: hERG rescue, KCNQ1 block, KCNK9 block, PHOSPHO1 inh, KCNQ1 act)
O=C(Nc1cccc(NC(=O)c2ccccc2)n1)c1ccccc1	KCNK3 block -10 | KCNK3 inh conf 97 | KCNK3 uninduced inactive
Cc1ccc(C)c(OCC(=O)Nc2ccccc2N2CCCC2)c1	KCNK3 block -10 | KCNK3 inh conf 104 | KCNK3 uninduced inactive
COC(=O)c1cc(NC(=O)c2cc(-c3ccccc3Cl)oc2C(F)(F)F)ccc1N1CCOCC1	KCNQ1 block 8, KCNK3 block -11 | KCNK3 inh conf 84 | KCNK3 uninduced 0.12
COc1cc(C(=O)NC(C)C2CC3CCC2C3)ccc1OC(F)F (configuration not stated)	KCNK3 block -12 (no result: hERG rescue, KCNQ1 block, KCNK9 block, PHOSPHO1 inh, KCNQ1 act) | KCNK3 inh conf 110 | KCNK3 uninduced 0.12
COc1ccc(NC(=O)C2CCCN(CCCc3ccccc3)C2)cc1OCC(C)C (configuration not stated)	KCNK3 block -9.78 | KCNK3 inh conf 98.7 | KCNK3 uninduced inactive
O=C(NCCC1CCCCN1S(=O)(=O)c1cccs1)C(=O)Nc1ccccc1F (configuration not stated)	none (no result: PHOSPHO1 inh)
COc1ccc(S(=O)(=O)N2CCC(C(=O)Nc3ccccc3N3CCCC3)CC2)cc1OC	none
Cn1c(Oc2ccc(F)cc2)c(C=O)c2ccccc21	none
O=C(OCc1c(-c2ccccc2)ncc2ccccc12)c1ccc(C(F)(F)F)cc1	none (no result: hERG rescue, KCNQ1 block, KCNK9 block, PHOSPHO1 inh, KCNQ1 act)
COc1ccc(CN(C(=O)c2ccco2)c2ccc(C)c(C)c2)cc1	KCNK3 block -11, KCNK9 block -7.1 | KCNK3 inh conf 105 | KCNK3 uninduced inactive
CCOC(=O)c1cc(C)sc1NC(=O)CSC1=NCCS1	KCNK3 block -12 (no result: PHOSPHO1 inh) | KCNK3 inh conf 119 | KCNK3 uninduced inactive
COc1ccccc1C(=O)Nc1ccccc1SC(=O)c1ccccc1OC	KCNK3 block -9.4, KCNK9 block -13 | KCNK3 inh conf 113 | KCNK3 uninduced inactive

Source: PubChem
